In brackets after ≈: the same amount, converted by molar mass. Activity calls are given as the source filed them. The rule behind the calls is not given here.
Experiments:
[1] = test system: Staphylococcus aureus; assay: Antibacterial activity against methicillin-resistant Staphylococcus aureus clinical isolate 6 assessed as reduction in bacterial growth incubated for 16 to 20 hrs by CLSI-based broth microdilution method; type: functional; conditions: time 16-20 hrs
In short: (§1)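 Clinical isolates tested by broth microdilution in cation-adjusted Mueller-Hinton broth. Cultures grown 4-6 h (~10^8 CFU/mL) were diluted to ~10^6 CFU/mL and mixed 1:1 with compound serial dilutions made from 256 down to 0.5 µg/mL (pre-mixing). Plates held at 37 °C for 16-20 h, then read for growth. Each concentration run in duplicate, whole experiment at least twice.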

[2] = test system: Cell membrane; assay: Induction of inner membrane permeabilization in Staphylococcus aureus ATCC 29213 at 20 ug/ml measured for 12 mins by propidium iodide staining based fluorescence microscopic analysis; conditions: dose 20.0 µg/ml
In short: (§2)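 Mid-log bacteria were washed and resuspended at ~10^8 CFU/mL and preincubated with propidium iodide (10 µM stock) for 30 min (S. aureus) or 40 min (E. coli). Fluorescence (ex 535/em 617 nm) was read on a plate for an 8 min baseline, then every 2 min for 12 min after compound at 20 µg/mL final. Water served as control.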

[3] = test system: Escherichia coli; assay: Antibacterial activity against Escherichia coli ATCC 25922 assessed as reduction in bacterial growth incubated 16 to 20 hrs by CLSI-based broth microdilution method; type: functional; conditions: time 16-20 hrs
In short: (§3)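 Broth microdilution following CLSI, in cation-adjusted Mueller-Hinton broth. Inoculum from a 4-6 h culture (~10^8 CFU/mL), diluted to ~10^6 CFU/mL. Water stocks were serially diluted in MHB (256 to 0.5 µg/mL) and mixed 1:1 with the inoculum. Plates ran 16-20 h at 37 °C. MIC was read visually. Each concentration was tested in duplicate, and the experiment was repeated at least twice.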

[4] = test system: Klebsiella pneumoniae; assay: Antibacterial activity against carbapenem-resistant Klebsiella pneumoniae clinical isolate 1 assessed as reduction in bacterial growth incubated for 16 to 20 hrs by CLSI-based broth microdilution method; type: functional; conditions: time 16-20 hrs; in short: as §1
[5] = test system: Staphylococcus aureus; assay: Antibacterial activity against Staphylococcus aureus ATCC 29213 assessed as reduction in bacterial growth incubated for 16 to 20 hrs by CLSI-based broth microdilution method; type: functional; conditions: time 16-20 hrs; in short: as §3
[6] = test system: Staphylococcus aureus; assay: Antibacterial activity against methicillin-resistant Staphylococcus aureus clinical isolate 5 assessed as reduction in bacterial growth incubated for 16 to 20 hrs by CLSI-based broth microdilution method; type: functional; conditions: time 16-20 hrs; in short: as §1
[7] = test system: Klebsiella pneumoniae; assay: Antibacterial activity against carbapenem-resistant Klebsiella pneumoniae clinical isolate 10 assessed as reduction in bacterial growth incubated for 16 to 20 hrs by CLSI-based broth microdilution method; type: functional; conditions: time 16-20 hrs; in short: as §1
[8] = test system: Salmonella enterica; assay: Antibacterial activity against Salmonella enterica ATCC 8387 assessed as reduction in bacterial growth incubated for 16 to 20 hrs by CLSI-based broth microdilution method; type: functional; conditions: time 16-20 hrs; in short: as §3
[9] = test system: Staphylococcus aureus; assay: Antibacterial activity against methicillin-resistant Staphylococcus aureus clinical isolate 7 assessed as reduction in bacterial growth incubated for 16 to 20 hrs by CLSI-based broth microdilution method; type: functional; conditions: time 16-20 hrs; in short: as §1
[10] = test system: Staphylococcus aureus; assay: Antibacterial activity against methicillin-resistant Staphylococcus aureus clinical isolate 2 assessed as reduction in bacterial growth incubated for 16 to 20 hrs by CLSI-based broth microdilution method; type: functional; conditions: time 16-20 hrs; in short: as §1
[11] = test system: Klebsiella pneumoniae; assay: Antibacterial activity against carbapenem-resistant Klebsiella pneumoniae clinical isolate 9 assessed as reduction in bacterial growth incubated for 16 to 20 hrs by CLSI-based broth microdilution method; type: functional; conditions: time 16-20 hrs; in short: as §1
[12] = test system: Klebsiella pneumoniae; assay: Antibacterial activity against carbapenem-resistant Klebsiella pneumoniae clinical isolate 3 assessed as reduction in bacterial growth incubated for 16 to 20 hrs by CLSI-based broth microdilution method; type: functional; conditions: time 16-20 hrs; in short: as §1
[13] = test system: Staphylococcus aureus; assay: Antibacterial activity against methicillin-resistant Staphylococcus aureus clinical isolate 9 assessed as reduction in bacterial growth incubated for 16 to 20 hrs by CLSI-based broth microdilution method; type: functional; conditions: time 16-20 hrs; in short: as §1
[14] = test system: Staphylococcus aureus; assay: Antibacterial activity against methicillin-resistant Staphylococcus aureus clinical isolate 4 assessed as reduction in bacterial growth incubated for 16 to 20 hrs by CLSI-based broth microdilution method; type: functional; conditions: time 16-20 hrs; in short: as §1
[15] = test system: Staphylococcus aureus; assay: Antibacterial activity against methicillin-resistant Staphylococcus aureus clinical isolate 8 assessed as reduction in bacterial growth incubated for 16 to 20 hrs by CLSI-based broth microdilution method; type: functional; conditions: time 16-20 hrs; in short: as §1
[16] = test system: Klebsiella pneumoniae; assay: Antibacterial activity against carbapenem-resistant Klebsiella pneumoniae clinical isolate 8 assessed as reduction in bacterial growth incubated for 16 to 20 hrs by CLSI-based broth microdilution method; type: functional; conditions: time 16-20 hrs; in short: as §1
[17] = test system: Klebsiella pneumoniae; assay: Antibacterial activity against carbapenem-resistant Klebsiella pneumoniae clinical isolate 6 assessed as reduction in bacterial growth incubated for 16 to 20 hrs by CLSI-based broth microdilution method; type: functional; conditions: time 16-20 hrs; in short: as §1
[18] = test system: Cell membrane; assay: Induction of outer membrane permeabilization in Escherichia coli ATCC 25922 at 20 ug/ml measured for 12 mins by NPN dye based fluorescence assay; conditions: dose 20.0 µg/ml
In short: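 Mid-log E. coli in HEPES/glucose/KCl at ~10^8 CFU/mL was preincubated 40 min with N-phenylnaphthylamine (10 µM stock). Fluorescence (ex 350/em 420 nm) was read for an 8 min baseline, then every 2 min for 12 min after compound at 20 µg/mL final. Water served as control.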

[19] = test system: Klebsiella pneumoniae; assay: Antibacterial activity against carbapenem-resistant Klebsiella pneumoniae clinical isolate 4 assessed as reduction in bacterial growth incubated for 16 to 20 hrs by CLSI-based broth microdilution method; type: functional; conditions: time 16-20 hrs; in short: as §1
[20] = test system: Enterobacteriaceae; assay: Antibacterial activity against NDM1 producing carbapenem-resistant Enterobacteriaceae clinical isolate 9 assessed as reduction in bacterial growth incubated for 16 to 20 hrs by CLSI-based broth microdilution method; type: functional; conditions: time 16-20 hrs; in short: as §1
[21] = test system: Enterobacteriaceae; assay: Antibacterial activity against NDM1 producing carbapenem-resistant Enterobacteriaceae clinical isolate 3 assessed as reduction in bacterial growth incubated for 16 to 20 hrs by CLSI-based broth microdilution method; type: functional; conditions: time 16-20 hrs; in short: as §1
[22] = test system: Enterococcus faecalis; assay: Antibacterial activity against Enterococcus faecalis ATCC 29212 assessed as reduction in bacterial growth incubated 16 to 20 hrs by CLSI-based broth microdilution method; type: functional; conditions: time 16-20 hrs; in short: as §3
[23] = test system: Enterobacteriaceae; assay: Antibacterial activity against NDM1 producing carbapenem-resistant Enterobacteriaceae clinical isolate 5 assessed as reduction in bacterial growth incubated for 16 to 20 hrs by CLSI-based broth microdilution method; type: functional; conditions: time 16-20 hrs; in short: as §1
[24] = test system: Cell membrane; assay: Induction of inner membrane permeabilization in Escherichia coli ATCC 25922 at 20 ug/ml measured for 12 mins by propidium iodide staining based fluorescence microscopic analysis; conditions: dose 20.0 µg/ml; in short: as §2
[25] = test system: Enterobacteriaceae; assay: Antibacterial activity against NDM1 producing carbapenem-resistant Enterobacteriaceae clinical isolate 6 assessed as reduction in bacterial growth incubated for 16 to 20 hrs by CLSI-based broth microdilution method; type: functional; conditions: time 16-20 hrs; in short: as §1
[26] = test system: Staphylococcus aureus; assay: Antibacterial activity against methicillin-resistant Staphylococcus aureus clinical isolate 10 assessed as reduction in bacterial growth incubated for 16 to 20 hrs by CLSI-based broth microdilution method; type: functional; conditions: time 16-20 hrs; in short: as §1
[27] = test system: Staphylococcus aureus; assay: Antibacterial activity against methicillin-resistant Staphylococcus aureus clinical isolate 3 assessed as reduction in bacterial growth incubated for 16 to 20 hrs by CLSI-based broth microdilution method; type: functional; conditions: time 16-20 hrs; in short: as §1
[28] = test system: Staphylococcus aureus; assay: Antibacterial activity against methicillin-resistant Staphylococcus aureus clinical isolate 1 assessed as reduction in bacterial growth incubated for 16 to 20 hrs by CLSI-based broth microdilution method; type: functional; conditions: time 16-20 hrs; in short: as §1

In the case of `CCCCCCCCCCCN(C[C@H]1CN(c2ccc(N3CCOCC3)c(F)c2)C(=O)O1)C(=O)[C@@H](N)CCCCN.Cl.Cl`, the MIC [1] is reported as 2 µg/mL, the Activity [2] is reported as “Active” and the MIC [3] is reported as 8 µg/mL. For the same compound, the MIC [4] was 16 µg/mL, the MIC [5] was 2 µg/mL and the MIC [6] was 4 µg/mL. The MIC [7] was 16 µg/mL, the MIC [8] was 16 µg/mL and the MIC [9] was 2 µg/mL. It also gave an MIC [10] of 4 µg/mL, an MIC [11] of 16 µg/mL and an MIC [12] of 16 µg/mL. For the same compound, the MIC [13] was 4 µg/mL, the MIC [14] was 4 µg/mL and the MIC [15] was 4 µg/mL. The MIC [16] was 16 µg/mL, the MIC [17] was 16 µg/mL and the Activity [18] was “inactive”. It also gave an MIC [19] of 16 µg/mL, an MIC [20] of 16 µg/mL and an MIC [21] of 16 µg/mL. For the same compound, the MIC [22] was 4 µg/mL, the MIC [23] was 8 µg/mL and the Activity [24] was “Active”. The MIC [25] was 16 µg/mL, the MIC [26] was 4 µg/mL and the MIC [27] was 2 µg/mL. The MIC [28] was 4 µg/mL.
For `C[C@@H](O)[C@H]1C(=O)N2C(C(=O)O)=C(S[C@@H]3CN[C@H](C(=O)N(C)C)C3)[C@H](C)[C@H]12` [MEROPENEM], the MIC [1] was 32 µg/mL (≈ 83.4 µM), the Activity [2] was “inactive” and the MIC [3] was < 0.125 µg/mL. The MIC [4] was > 64 µg/mL, the MIC [5] was 0.125 µg/mL (≈ 0.326 µM) and the MIC [6] was 64 µg/mL (≈ 167 µM). For the same compound, the MIC [7] was 64 µg/mL (≈ 167 µM), the MIC [8] was < 0.125 µg/mL and the MIC [9] was 64 µg/mL (≈ 167 µM). The MIC [10] was 64 µg/mL (≈ 167 µM), the MIC [11] was > 64 µg/mL and the MIC [12] was 2 µg/mL (≈ 5.22 µM). It also gave an MIC [13] of 64 µg/mL (≈ 167 µM), an MIC [14] of 32 µg/mL (≈ 83.4 µM) and an MIC [15] of 64 µg/mL (≈ 167 µM). The MIC [16] was 32 µg/mL (≈ 83.4 µM), the MIC [17] was > 64 µg/mL and the Activity [18] was “inactive”. For the same compound, the MIC [19] was 32 µg/mL (≈ 83.4 µM), the MIC [20] was > 64 µg/mL and the MIC [21] was 64 µg/mL (≈ 167 µM). For the same compound, the MIC [22] was 4 µg/mL (≈ 10.4 µM), the MIC [23] was 8 µg/mL (≈ 20.9 µM) and the Activity [24] was “inactive”. The MIC [25] was 2 µg/mL (≈ 5.22 µM), the MIC [26] was 32 µg/mL (≈ 83.4 µM) and the MIC [27] was 32 µg/mL (≈ 83.4 µM). For the same compound, the MIC [28] was 64 µg/mL (≈ 167 µM).
